Legend:
Type in all cases: functional
[1] = system: NCI/ADR-RES; assay: Growth inhibition of human NCI/ADR-RES cells assessed as cell growth at 100 uM incubated for 48 hrs by sulforhodamine B assay relative to control; conditions: read-out: Activity
[2] = system: OVCAR-5; assay: Growth inhibition of human OVCAR-5 cells incubated for 48 hrs by sulforhodamine B assay; conditions: for CC50: read-out: LC50 (the source's name)
Outline: (§1)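 NCI DTP 60-line human tumour panel. Dose-response curves were run only for ligands active in the initial 10 µM screen. GI50 (concentration giving 50% of maximal inhibition of proliferation) and TGI (concentration giving total growth inhibition) were derived from these curves.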

[3] = system: COLO 205; assay: Growth inhibition of human COLO 205 cells assessed as cell growth at 100 uM incubated for 48 hrs by sulforhodamine B assay relative to control; conditions: read-out: Activity
Outline: (§2)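 NCI Developmental Therapeutics Program NCI60 panel. Compounds that were active in the 10 µM one-dose screen went on to dose–response testing. Growth at each concentration is expressed relative to untreated control (100%). GI50 (concentration giving 50% of maximal inhibition of proliferation) and TGI (concentration giving total growth inhibition) were derived from the curves.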

[4] = system: UACC-62; assay: Growth inhibition of human UACC-62 cells assessed as cell growth at 0.1 uM incubated for 48 hrs by sulforhodamine B assay relative to control; conditions: read-out: Activity
[5] = system: SK-MEL-5; assay: Growth inhibition of human SK-MEL-5 cells assessed as cell growth at 1 uM incubated for 48 hrs by sulforhodamine B assay relative to control; conditions: read-out: Activity
[6] = system: OVCAR-5; assay: Growth inhibition of human OVCAR-5 cells assessed as cell growth at 0.1 uM incubated for 48 hrs by sulforhodamine B assay relative to control; conditions: read-out: Activity
[7] = system: A549; assay: Growth inhibition of human A549/ATCC cells assessed as cell growth at 0.1 uM incubated for 48 hrs by sulforhodamine B assay relative to control; conditions: read-out: Activity; outline: as §2
[8] = system: M14; assay: Growth inhibition of human M14 cells assessed as cell growth at 100 uM incubated for 48 hrs by sulforhodamine B assay relative to control; conditions: read-out: Activity
[9] = system: OVCAR-3; assay: Growth inhibition of human OVCAR-3 cells assessed as cell growth at 1 uM incubated for 48 hrs by sulforhodamine B assay relative to control; conditions: read-out: Activity
[10] = system: RPMI-8226; assay: Growth inhibition of human RPMI-8226 cells assessed as cell growth at 100 uM incubated for 48 hrs by sulforhodamine B assay relative to control; conditions: read-out: Activity
[11] = system: MDA-MB-468; assay: Growth inhibition of human MDA-MB-468 cells incubated for 48 hrs by sulforhodamine B assay; conditions: for CC50: read-out: LC50 (the source's name)
Outline: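 NCI60 panel at the NCI Developmental Therapeutics Program. Only compounds active in the 10 µM screen went to dose-response testing. GI50, the concentration giving 50% of maximal inhibition of proliferation, and TGI, the concentration giving total growth inhibition, were derived from the dose-response curves.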

[12] = system: NCI-H226; assay: Growth inhibition of human NCI-H226 cells assessed as cell growth at 0.01 uM incubated for 48 hrs by sulforhodamine B assay relative to control; conditions: read-out: Activity
[13] = system: PC-3; assay: Growth inhibition of human PC-3 cells assessed as cell growth at 1 uM incubated for 48 hrs by sulforhodamine B assay relative to control; conditions: read-out: Activity
[14] = system: SN12C; assay: Growth inhibition of human SN12C cells assessed as cell growth at 1 uM incubated for 48 hrs by sulforhodamine B assay relative to control; conditions: read-out: Activity
[15] = system: NCI/ADR-RES; assay: Growth inhibition of human NCI/ADR-RES cells assessed as cell growth at 0.1 uM incubated for 48 hrs by sulforhodamine B assay relative to control; conditions: read-out: Activity
[16] = system: MOLT-4; assay: Growth inhibition of human MOLT-4 cells assessed as cell growth at 100 uM incubated for 48 hrs by sulforhodamine B assay relative to control; conditions: read-out: Activity
[17] = system: PC-3; assay: Growth inhibition of human PC-3 cells incubated for 48 hrs by sulforhodamine B assay; conditions: for CC50: read-out: LC50 (the source's name); outline: as §1
[18] = system: Hs-578T; assay: Growth inhibition of human Hs-578T cells assessed as cell growth at 1 uM incubated for 48 hrs by sulforhodamine B assay relative to control; conditions: read-out: Activity
[19] = system: BT-549; assay: Growth inhibition of human BT-549 cells assessed as cell growth at 0.1 uM incubated for 48 hrs by sulforhodamine B assay relative to control; conditions: read-out: Activity
[20] = system: MDA-MB-435; assay: Growth inhibition of human MDA-MB-435 cells assessed as cell growth at 0.01 uM incubated for 48 hrs by sulforhodamine B assay relative to control; conditions: read-out: Activity
[21] = system: T47D; assay: Growth inhibition of human T47D cells assessed as cell growth at 100 uM incubated for 48 hrs by sulforhodamine B assay relative to control; conditions: read-out: Activity
[22] = system: TK-10; assay: Growth inhibition of human TK-10 cells assessed as cell growth at 100 uM incubated for 48 hrs by sulforhodamine B assay relative to control; conditions: read-out: Activity
[23] = system: 786-0; assay: Growth inhibition of human 786-0 cells assessed as cell growth at 1 uM incubated for 48 hrs by sulforhodamine B assay relative to control; conditions: read-out: Activity; outline: as §2
[24] = system: OVCAR-5; assay: Growth inhibition of human OVCAR-5 cells assessed as cell growth at 0.01 uM incubated for 48 hrs by sulforhodamine B assay relative to control; conditions: read-out: Activity
[25] = system: HOP-62; assay: Growth inhibition of human HOP-62 cells assessed as cell growth at 0.01 uM incubated for 48 hrs by sulforhodamine B assay relative to control; conditions: read-out: Activity
[26] = system: UO-31; assay: Growth inhibition of human UO-31 cells assessed as cell growth at 0.1 uM incubated for 48 hrs by sulforhodamine B assay relative to control; conditions: read-out: Activity
[27] = system: NCI-H226; assay: Growth inhibition of human NCI-H226 cells assessed as cell growth at 1 uM incubated for 48 hrs by sulforhodamine B assay relative to control; conditions: read-out: Activity
[28] = system: Malme-3M; assay: Growth inhibition of human Malme-3M cells assessed as cell growth at 0.1 uM incubated for 48 hrs by sulforhodamine B assay relative to control; conditions: read-out: Activity
[29] = system: T47D; assay: Growth inhibition of human T47D cells assessed as cell growth at 0.1 uM incubated for 48 hrs by sulforhodamine B assay relative to control; conditions: read-out: Activity
[30] = system: KM12; assay: Growth inhibition of human KM12 cells assessed as cell growth at 1 uM incubated for 48 hrs by sulforhodamine B assay relative to control; conditions: read-out: Activity
[31] = system: HT-29; assay: Growth inhibition of human HT-29 cells assessed as cell growth at 100 uM incubated for 48 hrs by sulforhodamine B assay relative to control; conditions: read-out: Activity
[32] = system: SF-295; assay: Growth inhibition of human SF-295 cells assessed as cell growth at 100 uM incubated for 48 hrs by sulforhodamine B assay relative to control; conditions: read-out: Activity
[33] = system: SR; assay: Growth inhibition of human SR cells assessed as cell growth at 1 uM incubated for 48 hrs by sulforhodamine B assay relative to control; conditions: read-out: Activity
[34] = system: Malme-3M; assay: Growth inhibition of human Malme-3M cells assessed as cell growth at 100 uM incubated for 48 hrs by sulforhodamine B assay relative to control; conditions: read-out: Activity
[35] = system: CAKI-1; assay: Growth inhibition of human CAKI-1 cells assessed as cell growth at 1 uM incubated for 48 hrs by sulforhodamine B assay relative to control; conditions: read-out: Activity; outline: as §2
[36] = system: HOP-62; assay: Growth inhibition of human HOP-62 cells assessed as cell growth at 0.1 uM incubated for 48 hrs by sulforhodamine B assay relative to control; conditions: read-out: Activity

Cc1cc(C)c(NC(=O)c2sc3nc4c(cc3c2N)CN(Cc2ccccc2)CC4)c(C)c1
growth at 100 µM [1]: -11% | GI50 [2]: 12.5 µM | TGI [2]: > 100 µM | CC50 [2]: > 100 µM | growth at 100 µM [3]: -60% | growth at 0.1 µM [4]: 97% | growth at 1 µM [5]: 59% | growth at 0.1 µM [6]: 96% | growth at 0.1 µM [7]: 96% | growth at 100 µM [8]: -18% | growth at 1 µM [9]: 76% | growth at 100 µM [10]: -11% | GI50 [11]: 1.78 µM | TGI [11]: 88.7 µM | CC50 [11]: > 100 µM | growth at 0.01 µM [12]: 92% | growth at 1 µM [13]: 75% | growth at 1 µM [14]: 92% | growth at 0.1 µM [15]: 100% | growth at 100 µM [16]: 10% | GI50 [17]: 3.13 µM | TGI [17]: > 100 µM | CC50 [17]: > 100 µM | growth at 1 µM [18]: 76% | growth at 0.1 µM [19]: 91% | growth at 0.01 µM [20]: 92% | growth at 100 µM [21]: 1% | growth at 100 µM [22]: 5% | growth at 1 µM [23]: 82% | growth at 0.01 µM [24]: 90% | growth at 0.01 µM [25]: 83% | growth at 0.1 µM [26]: 88% | growth at 1 µM [27]: 78% | growth at 0.1 µM [28]: 102% | growth at 0.1 µM [29]: 93% | growth at 1 µM [30]: 87% | growth at 100 µM [31]: -26% | growth at 100 µM [32]: -2% | growth at 1 µM [33]: 68% | growth at 100 µM [34]: -17% | growth at 1 µM [35]: 76%

CN1CCc2nc3sc(C(N)=O)c(N)c3c(-c3cccs3)c2C1
growth at 100 µM [3]: -60% | growth at 0.1 µM [4]: 105% | growth at 1 µM [5]: 64% | growth at 0.1 µM [7]: 95% | growth at 100 µM [8]: -27% | growth at 1 µM [9]: 87% | growth at 100 µM [10]: 1% | GI50 [11]: 1.75 µM | TGI [11]: 4.86 µM | CC50 [11]: 41.7 µM | growth at 0.01 µM [12]: 93% | growth at 1 µM [13]: 106% | growth at 1 µM [14]: 80% | growth at 0.1 µM [15]: 96% | growth at 100 µM [16]: -4% | GI50 [17]: 4.58 µM | TGI [17]: > 100 µM | CC50 [17]: > 100 µM | growth at 1 µM [18]: 91% | growth at 0.1 µM [19]: 114% | growth at 0.01 µM [20]: 95% | growth at 100 µM [21]: 2% | growth at 100 µM [22]: -6% | growth at 0.1 µM [36]: 104% | growth at 1 µM [23]: 107% | growth at 0.01 µM [25]: 101% | growth at 0.1 µM [26]: 102% | growth at 1 µM [27]: 88% | growth at 0.1 µM [28]: 111% | growth at 0.1 µM [29]: 94% | growth at 1 µM [30]: 82% | growth at 100 µM [31]: -1% | growth at 100 µM [32]: 4% | growth at 1 µM [33]: 71% | growth at 100 µM [34]: -11% | growth at 1 µM [35]: 82%

Cc1cccc(NC(=O)c2sc3nc4c(cc3c2N)C(=O)CCC4)c1
growth at 100 µM [1]: -3% | TGI [2]: ≥ 100 µM | CC50 [2]: > 100 µM | growth at 100 µM [3]: -8% | growth at 0.1 µM [4]: 72% | growth at 1 µM [5]: 16% | growth at 0.1 µM [6]: 86% | growth at 0.1 µM [7]: 78% | growth at 100 µM [8]: -48% | growth at 1 µM [9]: -7% | growth at 100 µM [10]: 21% | GI50 [11]: 0.143 µM | CC50 [11]: > 100 µM | growth at 0.01 µM [12]: 95% | growth at 1 µM [13]: 29% | growth at 1 µM [14]: 42% | growth at 0.1 µM [15]: 69% | growth at 100 µM [16]: 6% | GI50 [17]: 0.393 µM | TGI [17]: ≥ 100 µM | CC50 [17]: > 100 µM | growth at 1 µM [18]: 11% | growth at 0.1 µM [19]: 74% | growth at 0.01 µM [20]: 87% | growth at 100 µM [21]: -2% | growth at 100 µM [22]: -23% | growth at 0.1 µM [36]: 69% | growth at 1 µM [23]: 30% | growth at 0.01 µM [24]: 96% | growth at 0.01 µM [25]: 88% | growth at 0.1 µM [26]: 81% | growth at 1 µM [27]: 57% | growth at 0.1 µM [28]: 64% | growth at 0.1 µM [29]: 78% | growth at 1 µM [30]: 19% | growth at 100 µM [31]: 3% | growth at 100 µM [32]: 7% | growth at 100 µM [34]: -16% | growth at 1 µM [35]: 30%
